High-throughput results as filed in PubChem BioAssay.
Hits are enriched below; roughly 1.3% of the tested compounds scored in any of these assays.
RAD52 anneal inh: inhibitors of human RAD52 DNA annealing. P43351. recombinant RAD52 DNA annealing, FRET fluorescence. inhibition, % at 18.7 µM. hit rate 0.46% among 360,000;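 active = every replicate showing at least 50% inhibition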
Target sequence (P43351 whole entry, looked up): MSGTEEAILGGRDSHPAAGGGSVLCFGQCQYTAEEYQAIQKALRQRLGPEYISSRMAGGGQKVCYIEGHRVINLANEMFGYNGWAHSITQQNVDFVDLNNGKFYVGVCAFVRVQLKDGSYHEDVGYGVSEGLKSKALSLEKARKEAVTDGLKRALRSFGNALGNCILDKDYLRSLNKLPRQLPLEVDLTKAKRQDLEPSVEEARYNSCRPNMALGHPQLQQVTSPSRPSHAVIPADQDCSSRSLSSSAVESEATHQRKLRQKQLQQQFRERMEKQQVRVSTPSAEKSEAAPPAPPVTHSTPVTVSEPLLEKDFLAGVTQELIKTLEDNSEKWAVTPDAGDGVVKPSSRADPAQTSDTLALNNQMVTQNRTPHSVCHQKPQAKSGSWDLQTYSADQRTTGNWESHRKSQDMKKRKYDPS
RAD54 branch: inhibitors of human RAD54 branch migration; RAD54 Holliday junction branch migration, FAM/BHQ fluorescence; inhibition, % at 10.4 µM; hit rate 0.14% among 360,000; AID 602329;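 active = mean normalized replicate activity at least 40 and at least half of replicates scoring 40 or more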;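 also: inhibitors cause a drop in the FAM fluorescence signal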
GSIS activator: GLuc luminescence reporter in INS-1E cells, primary screen for activators of glucose-dependent secretion of insulin; INS-1E GLuc reporter insulin secretion, 2-3 h; hit rate 0.61% among 370,000; activation, % at 16.6 µM;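 active = lowest replicate activation of at least 40%, so every replicate reaches that level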
MLL AF4-AF9 inh: MLL-AF4/AF9 protein interaction inhibition; hit rate 0.47% among 350,000; inhibition, % at 10 µM; AlphaScreen, biotin-AF4 peptide binding to FLAG-AF9; AID 651704; P42568;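 active = every replicate reaching a set inhibition limit, whatever the replicate mean, cut at about 25% in these data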
S100A4 MyoIIA: inhibitors of human S100A4 binding to myosin IIA peptide. AID 652163. hit rate 0.14% among 360,000. inhibition, % at 10.7 µM. S100A4/TAMRA-MyoIIA peptide fluorescence polarization. P26447;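 active = mean inhibition of at least 70% across replicates, with every replicate also reaching that level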
Target sequence (P26447 whole entry, looked up): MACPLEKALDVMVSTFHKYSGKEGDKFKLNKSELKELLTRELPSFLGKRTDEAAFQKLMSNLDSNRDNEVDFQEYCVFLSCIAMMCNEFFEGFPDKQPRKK
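Compound dosing: one dose per compound; test system: human S100A4 monomer with TAMRA-labelled myosin IIA peptide; probe or stimulus: TAMRA-labelled myosin IIA heavy-chain peptide probe, 5 nM; medium: HEPES buffer with Ca2+, pH 7.2; schedule: 5 min incubation before reading; benchmarks: neutral control DMSO, positive control TFP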
Numbers stand for hits; – = inactive; · = no result shown.

SMILES	RAD52 anneal inh	RAD54 branch	GSIS activator	MLL AF4-AF9 inh	S100A4 MyoIIA
C[C@H]1CCCCO[C@H](CN(C)Cc2ccc(Cl)c(Cl)c2)[C@@H](C)CN([C@@H](C)CO)C(=O)c2cc(NC(=O)Nc3ccc(C(F)(F)F)cc3)ccc2O1	–	–	–	–	–
C(=N\NC1=Nc2cccc3cccc1c23)/c1ccccc1	·	·	–	·	·
COc1ccc(S(=O)(=O)Nc2ccc3c(c2)OCO3)cc1OC	–	–	43	·	–
CC(C)C[C@H]1CN([C@@H](Cc2ccc(O)cc2)CN2CCC[C@H]2CN2C(=O)C(=O)NC[C@@H]2Cc2ccc(O)cc2)C(=O)C(=O)N1CCc1ccccc1	–	·	43.7	–	–
Cc1ccc(S(=O)(=O)Nc2ccc3c(c2)C(=O)N([C@H](C)CO)C[C@H](C)[C@@H](CN(C)C)OCCCC[C@H](C)O3)cc1	·	·	–	–	·
COc1cc(C(=O)O)ccc1OCc1ccccc1	–	·	55	·	–
Cc1cccc(N2CCN(C(=O)c3cccn4c(=O)c5c(C)c(C)sc5nc34)CC2)c1C	·	–	156	·	·
COc1ccc2c3c(n(C)c2c1)[C@@H](CO)N(C(=O)NC(C)C)CC31CCN(CC2CCCC2)CC1	–	·	–	–	–
Cc1ccnc(Nc2nc(-c3ccc(O)cc3)cs2)c1	–	–	–	–	–
CCCNC(=O)C[C@H]1CC[C@H]2[C@@H](COC[C@H](O)CN2Cc2ccncc2)O1	–	–	–	–	–
COCC(=O)Nc1ccc2c(c1)OC[C@@H](C)N(C(=O)c1cccnc1)C[C@H](C)[C@H](OC)CN(C)C2=O	–	–	–	–	–
COc1ccc(OC)c(Nc2c3ccccc3nc3ccccc23)c1	–	–	–	40	–
CN1C=C/C(=C\c2cc[n+](C)c3ccccc23)c2ccccc21	79	82	–	56	–
C[C@@H]1CN([C@@H](C)CO)C(=O)c2cc(-c3cccnc3)cnc2O[C@H]1CN(C)C(=O)Nc1ccc(C(F)(F)F)cc1	–	–	–	–	–
CC(=O)N(C1CC(C)C(C#N)(C#N)C1(C#N)C#N)N(C)C (centres undefined)	–	·	167	–	–
C[C@@H]1CCCCO[C@H](CN(C)Cc2ccc3c(c2)OCO3)[C@@H](C)CN([C@@H](C)CO)C(=O)c2cc(NS(=O)(=O)c3ccc(Cl)cc3)ccc2O1	61	–	–	–	–
CCCNC(=O)N1CC2(CN(Cc3cccc(OC)c3)C2)c2c([nH]c3cc(OC)ccc23)[C@H]1CO	–	·	–	36	–
C/C(=N\NC(=O)CC1N=C(Cc2ccccc2)NNC1=O)c1ccc(Cl)cc1Cl (centres undefined)	·	–	142	·	·
COc1ccc(-c2csc(=NCCO)n2-c2ccccc2)cc1	–	–	–	33	–
COC(=O)c1ccc(N2CCc3ccccc32)c([N+](=O)[O-])c1	–	–	–	33	–
Cc1cccc(-c2oc3ccc(-c4ccc5c(c4)OCO5)cc3c2-c2ccc(OC3CCCCO3)cc2)c1 (centres undefined)	–	–	–	–	107
CC1(C(=O)NS(=O)(=O)c2cccs2)CCN1C(=O)C1(c2ccccc2)CCCC1 (centres undefined)	–	–	–	–	–
Cc1cc(C(=O)OCC(=O)N2CC(=O)Nc3ccccc32)no1	·	–	·	·	·
COc1ccc(CNC(=O)C(C)OC(=O)CCN2C(=O)C3CC=CCC3C2=O)cc1 (centres undefined)	–	–	–	–	–
O=C(NC[C@@H]1CC[C@@H]2[C@@H](CN2C(=O)NC2CCCC2)O1)c1ccc2c(c1)OCO2	112	·	·	–	–
SMILES	RAD52 anneal inh	RAD54 branch	GSIS activator	MLL AF4-AF9 inh	S100A4 MyoIIA
COc1cccc(-c2ccc3c(c2)[C@@H]2[C@@H](CCN2C(=O)c2ccccc2F)[C@@H](CO)N3C)c1	69	–	–	–	–
CCN1C(Nc2ccccc2)=NC[C@@H]1Cc1ccccc1	–	–	–	–	–
CSc1ccccc1OCc1cc(C(=O)NCCN2CCCc3ccccc32)no1	–	·	–	–	95
Cc1cccc(NC(=O)C2CCCN2S(=O)(=O)c2ccc3c(c2)n(C)c(=O)c(=O)n3C)c1 (centres undefined)	–	–	·	–	–
Cc1c(C(=O)OCC(=O)N2CC(=O)Nc3ccccc32)oc2ccc(Br)cc12	·	–	73	·	·
COc1cccc(-c2ccc3c(c2)N(Cc2cccc(F)c2)C(=O)C(C)S3)c1 (centres undefined)	–	–	42	–	–
CCOC(=O)/C=c1\sc2n(c1=O)CCN=2	·	–	48	·	·
OC[C@@H]1Nc2ccc(C#Cc3ccccc3)cc2[C@@H]2[C@H]1CCN2Cc1nccs1	59	·	–	–	–
CCCN1C[C@@H](C)[C@H](OC)CN(C)C(=O)c2ccc(NC(=O)c3cccc(F)c3)cc2OC[C@@H]1C	–	–	–	45	–
C[C@H]1CN([C@@H](C)CO)C(=O)c2cc(C#Cc3cccc(F)c3)cnc2O[C@@H]1CN(C)C(=O)C1CCCCC1	–	–	–	–	–
Clc1ccc(/C=N/NC2=Nc3cccc4cccc2c34)cc1	·	·	98	·	·
Cc1ccc(Nc2c(-c3ccccn3)nc3ccc(C)cn23)cc1	–	–	–	·	–
COC(=O)C1CSC(C)(C)C(=O)N1 (centres undefined)	–	–	–	–	–
C=C1C(=O)[C@]23C[C@H]1CCC2[C@]1(C)C(=O)CC[C@@](C)(C(=O)O)C1C[C@@H]3O (some centres undefined)	–	–	93	–	–
N#Cc1c(N)n(-c2ccc(N)cc2)c2nc3ccccc3nc12	–	·	·	–	–
C[C@H](O)C#Cc1cnc2c(c1)C(=O)N([C@@H](C)CO)C[C@H](C)[C@@H](CN(C)Cc1cccc(F)c1)O2	–	–	–	–	–
COc1ccc2c3c(n(C)c2c1)[C@H](CO)N(C(=O)c1ccccc1)CC31CN(CC2CC2)C1	·	·	–	–	·
OC(CNCCC1C=Nc2ccccc21)Cn1c2ccc(Cl)cc2c2cc(Cl)ccc21 (centres undefined)	·	–	647	·	·
CCOc1cc(/C=N/NC(N)=O)cc(Br)c1OCC(=O)Nc1cccc2ccccc12	·	–	·	·	·
O=C(CCN1C(=O)/C(=C\c2ccccc2F)SC1=S)N1CCOCC1	–	–	42	–	–
CN1OC[C@@H]2CN(S(=O)(=O)c3ccccc3)[C@H](c3ccc(N4CCCCC4)cc3)C[C@@H]21	–	–	–	–	–
CO[C@@H]1CN(C)C(=O)c2cc(NC(=O)C3CC3)ccc2OC[C@H](C)N(C(=O)c2cnccn2)C[C@H]1C	–	–	–	–	–
CC(C)(O)C#Cc1ccc([C@@H]2[C@@H](CO)N3CCCCN(C(=O)c4ccncc4)C[C@@H]23)cc1	–	–	–	–	–
COc1ccc2c3c([nH]c2c1)[C@H](CO)N(Cc1nccs1)CC31CN(C(=O)C2CCOCC2)C1	·	·	–	–	·
